Measured values: ChEMBL document CHEMBL1123514 (J Med Chem, 1986)

What was measured:
Homo sapiens [1] = species: Homo sapiens; test: The compound was evaluated for the optical density at concentration 10E-7 M in MCF-7 cell culture.; assay type: ADME
Homo sapiens [2] = species: Homo sapiens; test: The compound was evaluated for the optical density at concentration 10E-6 M in MCF-7 cell culture.; assay type: ADME
Homo sapiens [3] = species: Homo sapiens; test: The compound was evaluated for the optical density at concentrations 10E-5 M in MCF-7 cell culture in the presence of estradiol.; assay type: ADME
How it was run: (§1)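 MCF-7 cells seeded at 10000 cells/mL in 96-well dishes and cultured 24 h. Compound (final 10⁻⁷, 10⁻⁶ or 10⁻⁵ M) was then added together with estradiol at 10⁻⁸ M final to test whether estradiol antagonizes growth inhibition. After 5 days, cells were ethanol-fixed (90%) and hematoxylin-stained, and optical density was read at 540 nm.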

Homo sapiens [4] = species: Homo sapiens; test: The compound was evaluated for the optical density at concentration 10E-6 M in MCF-7 cell culture in the presence of estradiol.; assay type: ADME; how it was run: as §1
[5] = target: Estrogen receptor (Rattus norvegicus) (UniProt P06211+Q62986)
[6] = target: Estrogen receptor (Homo sapiens) (UniProt P03372)
Homo sapiens [7] = species: Homo sapiens; test: The compound was evaluated for the optical density at concentration 10E-5 M in MCF-7 cell culture.; assay type: ADME
Homo sapiens [8] = species: Homo sapiens; test: The compound was evaluated for the optical density at concentrations 10E-7 M in MCF-7 cell culture in the presence of estradiol.; assay type: ADME; how it was run: as §1

Chain of Estrogen receptor (Homo sapiens) (P03372 whole entry, looked up): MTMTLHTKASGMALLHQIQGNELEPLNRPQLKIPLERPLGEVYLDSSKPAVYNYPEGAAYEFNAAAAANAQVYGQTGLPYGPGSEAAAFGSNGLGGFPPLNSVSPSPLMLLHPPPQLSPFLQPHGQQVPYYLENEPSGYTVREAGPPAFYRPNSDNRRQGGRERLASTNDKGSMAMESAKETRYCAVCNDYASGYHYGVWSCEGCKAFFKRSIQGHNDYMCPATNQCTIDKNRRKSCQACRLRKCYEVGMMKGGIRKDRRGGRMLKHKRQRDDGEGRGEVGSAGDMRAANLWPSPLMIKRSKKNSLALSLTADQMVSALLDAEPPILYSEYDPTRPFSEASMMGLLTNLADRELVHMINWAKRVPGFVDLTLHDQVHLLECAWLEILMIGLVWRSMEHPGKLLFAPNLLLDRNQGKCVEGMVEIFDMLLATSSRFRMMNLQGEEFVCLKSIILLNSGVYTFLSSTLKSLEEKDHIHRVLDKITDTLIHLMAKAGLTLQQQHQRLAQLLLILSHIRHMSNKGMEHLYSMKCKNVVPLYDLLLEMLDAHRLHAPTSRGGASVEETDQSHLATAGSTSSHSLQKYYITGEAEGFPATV

Row | Optical density (Homo sapiens [1]) | Optical density (Homo sapiens [2]) | Optical density (Homo sapiens [3]) | Optical density (Homo sapiens [4]) | Affinity [5] | Affinity [6] | Optical density (Homo sapiens [7]) | Optical density (Homo sapiens [8]) | Structure (SMILES)
1 | 0.39 | 0.288 | 0.079 | 0.385 | 0.5 | 0.02 | 0.049 | 0.45 | CN(C)CCOc1ccc(C2=C(c3ccccc3)CCc3ccccc32)cc1
2 | 0.244 | 0.182 | 0.098 | 0.438 | 1 | 0.02 | 0.058 | 0.379 | CN(C)CCOc1ccc(C2=C(c3ccccc3)CCCc3ccccc32)cc1
